{"source": "ChEMBL document CHEMBL1240321", "about": "“Cyclostreptin binds covalently to microtubule pores and lumenal taxoid binding sites” (Nat Chem Biol, 2007)", "key": {"[1]": {"assay": "Displacement of [3H]epothilone B from microtubule assessed as bound radioligand level at 20 uM treated before radioligand addition by competitive binding assay"}, "A2780 [2]": {"tested_on": "A2780", "assay": "Induction of mitotic cell cycle arrest in human A2780 cells assessed as accumulation of cells at SubG1 phase at 100 nM after 24 hrs by flow cytometry (Rvb= 2.5%)", "type": "functional"}, "A549": {"tested_on": "A549", "assay": "Induction of mitotic cell cycle arrest in human A549 cells assessed as accumulation of cells at G2+M phase at 100 nM after 24 hrs by flow cytometry (Rvb= 19.6%)", "type": "functional"}, "[3]": {"assay": "Induction of mitotic cell cycle arrest in potoroo PtK2 cells assessed as accumulation at S phase at 100 nM after 24 hrs by flow cytometry (Rvb= 12%)", "type": "functional, Potorous tridactylus"}, "[4]": {"assay": "Induction of mitotic cell cycle arrest in potoroo PtK2 cells assessed as accumulation of cells at SubG1 phase at 100 nM after 24 hrs by flow cytometry (Rvb= 0.9%)", "type": "functional, Potorous tridactylus"}, "[5]": {"assay": "Cytotoxicity against human 1A9PTX22 cells", "type": "functional, cell-based", "conditions": "1A9/ptx-22"}, "[6]": {"assay": "Cytotoxicity against human 1A9PTX10 cells", "type": "functional, cell-based", "conditions": "1A9/ptx-10"}, "[7]": {"assay": "Cytotoxicity against human A2780-1A9 cells", "type": "functional, cell-based"}, "[8]": {"assay": "Induction of mitotic cell cycle arrest in potoroo PtK2 cells assessed as accumulation of cells at G2+M phase at 2 uM treated for 7 hrs, washed followed by 48 hrs incubation by flow cytometry (Rvb= 22.3%)", "type": "functional, Potorous tridactylus"}, "[9]": {"assay": "Induction of mitotic cell cycle arrest in potoroo PtK2 cells assessed as accumulation of cells at G1/G0 phase at 5 uM treated for 7 hrs, washed followed by 48 hrs incubation by flow cytometry (Rvb= 65.8%)", "type": "functional, Potorous tridactylus"}, "[10]": {"assay": "Induction of mitotic cell cycle arrest in potoroo PtK2 cells assessed as accumulation of cells at G1/G0 phase at 2 uM treated for 7 hrs, washed followed by 48 hrs incubation by flow cytometry (Rvb= 65.8%)", "type": "functional, Potorous tridactylus"}, "[11]": {"assay": "Induction of mitotic cell cycle arrest in potoroo PtK2 cells assessed as accumulation of cells at SubG1 phase at 2 uM treated for 7 hrs, washed followed by 48 hrs incubation by flow cytometry (Rvb= 1.1%)", "type": "functional, Potorous tridactylus"}, "[12]": {"assay": "Induction of mitotic cell cycle arrest in potoroo PtK2 cells assessed as accumulation of cells at G2+M phase at 5 uM treated for 7 hrs, washed followed by 16 hrs incubation by flow cytometry (Rvb= 23%)", "type": "functional, Potorous tridactylus"}, "[13]": {"assay": "Induction of mitotic cell cycle arrest in potoroo PtK2 cells assessed as accumulation at S phase at 5 uM treated for 7 hrs, washed followed by 16 hrs incubation by flow cytometry (Rvb= 16%)", "type": "functional, Potorous tridactylus"}, "[14]": {"assay": "Induction of mitotic cell cycle arrest in potoroo PtK2 cells assessed as accumulation at S phase at 2 uM treated for 7 hrs, washed followed by 16 hrs incubation by flow cytometry (Rvb= 16%)", "type": "functional, Potorous tridactylus"}, "[15]": {"assay": "Induction of mitotic cell cycle arrest in potoroo PtK2 cells assessed as accumulation of cells at G1/G0 phase at 5 uM treated for 7 hrs, washed followed by 16 hrs incubation by flow cytometry (Rvb= 59%)", "type": "functional, Potorous tridactylus"}, "[16]": {"assay": "Induction of mitotic cell cycle arrest in potoroo PtK2 cells assessed as accumulation of cells at SubG1 phase at 2 uM treated for 7 hrs, washed followed by 16 hrs incubation by flow cytometry (Rvb= 2%)", "type": "functional, Potorous tridactylus"}, "[17]": {"assay": "Induction of mitotic cell cycle arrest in potoroo PtK2 cells assessed as accumulation of cells at G2+M phase at 5 uM after 7 hrs by flow cytometry (Rvb= 22.1%)", "type": "functional, Potorous tridactylus"}, "[18]": {"assay": "Induction of mitotic cell cycle arrest in potoroo PtK2 cells assessed as accumulation of cells at G1/G0 phase at 2 uM after 7 hrs by flow cytometry (Rvb= 60%)", "type": "functional, Potorous tridactylus"}, "PtK2 [19]": {"tested_on": "PtK2", "assay": "Induction of micronucleation in potoroo PtK2 cells at 5 uM treated for 7 hrs followed by compound washout measured after 48 hrs by flow cytometry", "type": "functional, cell-based", "conditions": "Potorous tridactylus"}, "PtK2 [20]": {"tested_on": "PtK2", "assay": "Induction of microtubule bundle formation in potoroo PtK2 cells at 5 uM treated for 7 hrs followed by compound washout measured after 48 hrs by flow cytometry", "type": "cell-based", "conditions": "Potorous tridactylus"}, "PtK2 [21]": {"tested_on": "PtK2", "assay": "Induction of microtubule bundle formation in potoroo PtK2 cells at 2 uM treated for 7 hrs followed by compound washout measured after 48 hrs by flow cytometry", "type": "cell-based", "conditions": "Potorous tridactylus"}, "PtK2 [22]": {"tested_on": "PtK2", "assay": "Induction of microtubule bundle formation in potoroo PtK2 cells at 5 uM after 7 hrs by flow cytometry", "type": "cell-based", "conditions": "Potorous tridactylus"}, "PtK2 [23]": {"tested_on": "PtK2", "assay": "Induction of microtubule bundle formation in potoroo PtK2 cells at 2 uM after 7 hrs by flow cytometry", "type": "cell-based", "conditions": "Potorous tridactylus"}, "[24]": {"assay": "Induction of mitotic cell cycle arrest in human A2780AD cells assessed as accumulation of cells at G2+M phase at 100 nM after 24 hrs by flow cytometry (Rvb= 20.5%)", "type": "functional, A2780 ADR"}, "[25]": {"assay": "Binding affinity to beta-tubulin 219-243 amino acid sequence by mass spectroscopy", "procedure,_shortened": "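Polymerized native microtubules (20 µM tubulin, 25 µM ligand, 30 min, 37 °C in GAB with 1 mM GTP) pelleted and washed, then digested with trypsin (2 h, 37 °C) or chymotrypsin (1 h, 25 °C). Peptides analysed by nano-HPLC triple-quadrupole MS with precursor ion scanning for the m/z 249.0 cyclostreptin fragment. Adduct stoichiometry taken from the 219–243 peptide signal.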"}, "[26]": {"assay": "Displacement of [3H]discodermolide from microtubule assessed as bound radioligand level at 20 uM treated before radioligand addition by competitive binding assay"}, "[27]": {"assay": "Displacement of [3H]epothilone B from microtubule assessed as bound radioligand level at 20 uM treated after radioligand addition by competitive binding assay"}, "[28]": {"assay": "Induction of mitotic cell cycle arrest in human A2780AD cells assessed as accumulation of cells at S phase at 100 nM after 24 hrs by flow cytometry (Rvb= 16.2%)", "type": "functional, A2780 ADR"}, "[29]": {"assay": "Induction of mitotic cell cycle arrest in human A2780AD cells assessed as accumulation of cells at G1/G0 phase at 100 nM after 24 hrs by flow cytometry (Rvb= 59.2%)", "type": "functional, A2780 ADR"}, "[30]": {"assay": "Induction of mitotic cell cycle arrest in human A2780AD cells assessed as accumulation of cells at SubG1 phase at 100 nM after 24 hrs by flow cytometry (Rvb= 4.1%)", "type": "functional, A2780 ADR"}, "A2780 [31]": {"tested_on": "A2780", "assay": "Induction of mitotic cell cycle arrest in human A2780 cells assessed as accumulation of cells at G2+M phase at 100 nM after 24 hrs by flow cytometry (Rvb= 20%)", "type": "functional"}, "A2780 [32]": {"tested_on": "A2780", "assay": "Induction of mitotic cell cycle arrest in human A2780 cells assessed as accumulation of cells at S phase at 100 nM after 24 hrs by flow cytometry (Rvb= 17.5%)", "type": "functional"}, "PtK2 [33]": {"tested_on": "PtK2", "assay": "Displacement of Flutax-2 from microtubule in potoroo PtK2 cells at 100 uM", "conditions": "Potorous tridactylus"}, "[34]": {"assay": "Induction of mitotic cell cycle arrest in potoroo PtK2 cells assessed as accumulation at 100 nM after 24 hrs by flow cytometry (Rvb= 26.3%)"}, "PtK2 [35]": {"tested_on": "PtK2", "assay": "Induction of micronucleation in potoroo PtK2 cells at 5 uM treated for 7 hrs followed by compound washout measured after 16 hrs by flow cytometry", "conditions": "Potorous tridactylus"}}, "note": "Calls of active or inactive are those of the source. No cut-off for these calls is given here."}
{"molecule": "CC1=C[C@H]2[C@@H](O)[C@H](C)[C@@H](O)[C@@H]2[C@H]2[C@@H]3C4=C5O[C@](C)(CC[C@@H](OC4=O)[C@H]5C)[C@@H]3C[C@@H]12", "note": "[CYCLOSTREPTIN]", "values": [{"measurement": "Activity", "setting": "[1]", "value": 12, "unit": "%"}, {"measurement": "Activity", "setting": "A2780 [2]", "value": 16.3, "unit": "%"}, {"measurement": "Activity", "setting": "A549", "value": 72, "unit": "%"}, {"measurement": "Activity", "setting": "[3]", "value": 14.8, "unit": "%"}, {"measurement": "Activity", "setting": "[4]", "value": 4.6, "unit": "%"}, {"measurement": "IC50", "setting": "[5]", "value": 0.058, "unit": "µM"}, {"measurement": "IC50", "setting": "[6]", "value": 0.24, "unit": "µM"}, {"measurement": "IC50", "setting": "[7]", "value": 0.044, "unit": "µM"}, {"measurement": "Activity", "setting": "[8]", "value": 75, "unit": "%"}, {"measurement": "Activity", "setting": "[9]", "value": 9.4, "unit": "%"}, {"measurement": "Activity", "setting": "[10]", "value": 8.7, "unit": "%"}, {"measurement": "Activity", "setting": "[11]", "value": 7.1, "unit": "%"}, {"measurement": "Activity", "setting": "[12]", "value": 65.5, "unit": "%"}, {"measurement": "Activity", "setting": "[13]", "value": 12.6, "unit": "%"}, {"measurement": "Activity", "setting": "[14]", "value": 17, "unit": "%"}, {"measurement": "Activity", "setting": "[15]", "value": 18.5, "unit": "%"}, {"measurement": "Activity", "setting": "[16]", "value": 3.5, "unit": "%"}, {"measurement": "Activity", "setting": "[17]", "value": 35, "unit": "%"}, {"measurement": "Activity", "setting": "[18]", "value": 48, "unit": "%"}, {"measurement": "Activity", "setting": "PtK2 [19]", "value": "Active"}, {"measurement": "Activity", "setting": "PtK2 [20]", "value": "Active"}, {"measurement": "Activity", "setting": "PtK2 [21]", "value": "Active"}, {"measurement": "Activity", "setting": "PtK2 [22]", "value": 4, "unit": "%"}, {"measurement": "Activity", "setting": "PtK2 [23]", "value": 4, "unit": "%"}, {"measurement": "Activity", "setting": "[24]", "value": 71, "unit": "%"}, {"measurement": "Activity", "setting": "[25]", "value": "Active"}, {"measurement": "Activity", "setting": "[26]", "value": 19, "unit": "%"}, {"measurement": "Activity", "setting": "[27]", "value": 79, "unit": "%"}, {"measurement": "Activity", "setting": "[28]", "value": 6, "unit": "%"}, {"measurement": "Activity", "setting": "[29]", "value": 6.6, "unit": "%"}, {"measurement": "Activity", "setting": "[30]", "value": 16.4, "unit": "%"}, {"measurement": "Activity", "setting": "A2780 [31]", "value": 61, "unit": "%"}, {"measurement": "Activity", "setting": "A2780 [32]", "value": 10.6, "unit": "%"}, {"measurement": "Activity", "setting": "PtK2 [33]", "value": "Active"}, {"measurement": "Activity", "setting": "[34]", "value": 65, "unit": "%"}, {"measurement": "Activity", "setting": "PtK2 [35]", "value": 70, "unit": "%"}]}
